From ChEMBL document CHEMBL3864137, “Design, Synthesis, and Pharmacological Evaluation of 2-(2,5-Dimethyl-5,6,7,8-tetrahydroquinolin-8-yl)-N-aryl Propanamides as Novel Smoothened (Smo) Antagonists” (J Med Chem, 2016)
The source made the active and inactive calls. No cut-off for these calls is given here.

Assays:
[1] = MRT (0 to infinity) in Sprague-Dawley rat at 3 mg/kg, po; format: ADME, organism-based; conditions: in vivo
Summary of the method: (§1)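 SD rats; single dose 1.0 mg/kg i.v. or 3.0 mg/kg p.o., vehicle DMSO, Tween 80, normal saline. Plasma concentration–time profiles give CL, Vss, T1/2, Cmax, Tmax, AUC0-∞ and MRT, with oral bioavailability F estimated from p.o. versus i.v. exposure. Values are the average of three runs.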

[2] = system: Medulloblastoma cell; assay: Antiproliferative activity against mouse medulloblastoma cells isolated from Ptch+/- p53-/- mouse measured after 72 hrs by MTS assay; format: functional
Summary of the method: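 Medulloblastoma cells from Ptch+/-;p53-/- allografts in nude mice, minced and collagenase-digested, grown in Neurobasal A with B-27, EGF 20 ng/ml, bFGF 20 ng/ml, nonessential amino acids and N-acetyl cysteine 60 µg/ml. Seeded in 96-well plates, treated 72 h, viability read by MTS; mean ± SD.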

[3] = Cmax in Sprague-Dawley rat at 3 mg/kg, po; format: ADME, organism-based; design: dose 3 mg/kg, route oral; conditions: in vivo; summary of the method: as §1
[4] = biological target: Protein smoothened (Mus musculus) (UniProt P56726); assay: Inhibition of Smo-mediated Hh signalling pathway in mouse Shh Light2 cells assessed as suppression of Gli1-mRNA expression at 0.1 uM measured after 36 hrs by RT-qPCR analysis; format: cell-based
Protein smoothened (Mus musculus), sequence (P56726 whole entry): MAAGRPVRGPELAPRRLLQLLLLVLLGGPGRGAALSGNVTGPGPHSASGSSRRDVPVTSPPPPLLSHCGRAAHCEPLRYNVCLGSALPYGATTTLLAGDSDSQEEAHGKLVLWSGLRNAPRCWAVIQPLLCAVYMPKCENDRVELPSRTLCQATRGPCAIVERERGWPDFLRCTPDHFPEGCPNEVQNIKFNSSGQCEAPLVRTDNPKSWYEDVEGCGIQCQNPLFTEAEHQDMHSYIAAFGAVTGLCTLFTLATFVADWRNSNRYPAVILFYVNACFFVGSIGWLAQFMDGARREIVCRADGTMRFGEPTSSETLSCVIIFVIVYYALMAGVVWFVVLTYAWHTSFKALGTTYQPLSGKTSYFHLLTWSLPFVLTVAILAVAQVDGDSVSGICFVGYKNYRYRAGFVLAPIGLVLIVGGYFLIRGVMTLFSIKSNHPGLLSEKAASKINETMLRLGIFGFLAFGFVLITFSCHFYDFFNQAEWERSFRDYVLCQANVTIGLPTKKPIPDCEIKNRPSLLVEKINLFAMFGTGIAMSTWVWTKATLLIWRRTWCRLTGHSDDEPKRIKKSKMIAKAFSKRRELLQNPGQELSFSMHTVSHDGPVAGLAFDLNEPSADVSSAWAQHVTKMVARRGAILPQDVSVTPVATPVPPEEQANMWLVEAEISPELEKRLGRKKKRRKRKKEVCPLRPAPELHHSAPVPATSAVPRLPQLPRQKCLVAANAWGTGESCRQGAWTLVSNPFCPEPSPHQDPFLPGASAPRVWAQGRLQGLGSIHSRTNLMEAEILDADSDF

[5] = Half life in Sprague-Dawley rat at 1 mg/kg, iv; format: ADME, organism-based; conditions: in vivo; summary of the method: as §1
[6] = Induction of apoptosis in mouse medulloblastoma cells isolated from Ptch+/- p53-/- mouse assessed as early apoptotic cells at 10 uM measured after 24 hrs by Annexin V-FITC/propidium iodide staining based flow cytometry (reference value: 0.7%); format: functional, Medulloblastoma cell
[7] = biological target: Protein smoothened (Mus musculus) (UniProt P56726); assay: Inhibition of Smo in mouse medulloblastoma cells isolated from Ptch+/- p53-/- mouse assessed as decrease in Gli1-mRNA expression at 0.1 uM by qRT-PCR analysis
[8] = In vivo inhibition of Smo-mediated Hh signalling pathway in athymic nude mouse implanted with mouse Ptch+/- p53-/- medulloblastoma cells assessed as suppression of Gli1-mRNA expression at 25 and 50 mg/kg, ip bid for 13 days measured 4 hrs post last dose by RT-qPCR analysis; format: functional, organism-based
Summary of the method: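 Nude mice bearing subcutaneous Ptch+/-;p53-/- medulloblastoma allografts dosed i.p. twice daily for 13 days. Tumors collected 4 h after the last dose for Gli1 mRNA measurement; mean ± SD.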

[9] = Half life in Sprague-Dawley rat at 3 mg/kg, po; format: ADME, organism-based; conditions: in vivo; summary of the method: as §1
[10] = Oral bioavailability in Sprague-Dawley rat at 3 mg/kg; format: ADME, organism-based; conditions: in vivo; summary of the method: as §1
[11] = biological target: Protein smoothened (Homo sapiens) (UniProt Q99835); assay: Displacement of BODIPY-cyclopamine from human Smo expressed in HEK293 cells at 0.1 uM measured after 10 hrs by FACS analysis; format: cell-based
Protein smoothened (Homo sapiens), sequence (Q99835 whole entry): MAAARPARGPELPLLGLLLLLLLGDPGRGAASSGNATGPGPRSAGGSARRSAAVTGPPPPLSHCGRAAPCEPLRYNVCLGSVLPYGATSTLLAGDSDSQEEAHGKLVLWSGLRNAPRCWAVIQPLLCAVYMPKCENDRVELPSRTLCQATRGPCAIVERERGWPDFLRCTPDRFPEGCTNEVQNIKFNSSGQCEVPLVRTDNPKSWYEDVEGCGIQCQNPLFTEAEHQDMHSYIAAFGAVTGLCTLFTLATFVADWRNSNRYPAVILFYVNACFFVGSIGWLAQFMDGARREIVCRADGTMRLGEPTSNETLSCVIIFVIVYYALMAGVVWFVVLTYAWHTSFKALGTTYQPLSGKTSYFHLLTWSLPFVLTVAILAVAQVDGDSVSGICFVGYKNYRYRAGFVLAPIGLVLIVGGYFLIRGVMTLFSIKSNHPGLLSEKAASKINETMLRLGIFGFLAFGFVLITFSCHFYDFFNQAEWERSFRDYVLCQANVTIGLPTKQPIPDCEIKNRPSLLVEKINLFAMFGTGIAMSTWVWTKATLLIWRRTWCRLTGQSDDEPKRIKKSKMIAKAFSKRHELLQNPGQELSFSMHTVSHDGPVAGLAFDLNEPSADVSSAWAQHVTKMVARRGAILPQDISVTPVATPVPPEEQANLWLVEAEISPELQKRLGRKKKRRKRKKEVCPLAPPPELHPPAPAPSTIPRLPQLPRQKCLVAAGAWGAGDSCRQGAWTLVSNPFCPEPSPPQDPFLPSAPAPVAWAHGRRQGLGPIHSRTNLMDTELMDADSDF
Summary of the method: (§2)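 HEK293 cells on coverslips transfected with hSmo constructs and incubated with BODIPY-cyclopamine plus test drug for 10 h. After PBS wash, paraformaldehyde fixation and Triton X-100 permeabilization, cells were either analysed by FACS or DAPI-mounted for fluorescence microscopy; three experiments.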

[12] = biological target: Protein smoothened (Mus musculus) (UniProt P56726); assay: Potency index, ratio of vismodegib IC50 to test compound IC50 for Smo-mediated Hh signalling pathway in mouse Shh Light2 cells; format: cell-based
Summary of the method: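 Ratio of reference to test IC50, both taken from the Gli-luc dual luciferase assay in light II cells (NIH-3T3 with stable Gli-firefly reporter and Renilla vector). IC50 values are from three separate experiments.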

[13] = biological target: Voltage-gated inwardly rectifying potassium channel KCNH2 (Homo sapiens, UniProt Q12809); assay: Inhibition of human ERG
Voltage-gated inwardly rectifying potassium channel KCNH2, sequence (Q12809 whole entry): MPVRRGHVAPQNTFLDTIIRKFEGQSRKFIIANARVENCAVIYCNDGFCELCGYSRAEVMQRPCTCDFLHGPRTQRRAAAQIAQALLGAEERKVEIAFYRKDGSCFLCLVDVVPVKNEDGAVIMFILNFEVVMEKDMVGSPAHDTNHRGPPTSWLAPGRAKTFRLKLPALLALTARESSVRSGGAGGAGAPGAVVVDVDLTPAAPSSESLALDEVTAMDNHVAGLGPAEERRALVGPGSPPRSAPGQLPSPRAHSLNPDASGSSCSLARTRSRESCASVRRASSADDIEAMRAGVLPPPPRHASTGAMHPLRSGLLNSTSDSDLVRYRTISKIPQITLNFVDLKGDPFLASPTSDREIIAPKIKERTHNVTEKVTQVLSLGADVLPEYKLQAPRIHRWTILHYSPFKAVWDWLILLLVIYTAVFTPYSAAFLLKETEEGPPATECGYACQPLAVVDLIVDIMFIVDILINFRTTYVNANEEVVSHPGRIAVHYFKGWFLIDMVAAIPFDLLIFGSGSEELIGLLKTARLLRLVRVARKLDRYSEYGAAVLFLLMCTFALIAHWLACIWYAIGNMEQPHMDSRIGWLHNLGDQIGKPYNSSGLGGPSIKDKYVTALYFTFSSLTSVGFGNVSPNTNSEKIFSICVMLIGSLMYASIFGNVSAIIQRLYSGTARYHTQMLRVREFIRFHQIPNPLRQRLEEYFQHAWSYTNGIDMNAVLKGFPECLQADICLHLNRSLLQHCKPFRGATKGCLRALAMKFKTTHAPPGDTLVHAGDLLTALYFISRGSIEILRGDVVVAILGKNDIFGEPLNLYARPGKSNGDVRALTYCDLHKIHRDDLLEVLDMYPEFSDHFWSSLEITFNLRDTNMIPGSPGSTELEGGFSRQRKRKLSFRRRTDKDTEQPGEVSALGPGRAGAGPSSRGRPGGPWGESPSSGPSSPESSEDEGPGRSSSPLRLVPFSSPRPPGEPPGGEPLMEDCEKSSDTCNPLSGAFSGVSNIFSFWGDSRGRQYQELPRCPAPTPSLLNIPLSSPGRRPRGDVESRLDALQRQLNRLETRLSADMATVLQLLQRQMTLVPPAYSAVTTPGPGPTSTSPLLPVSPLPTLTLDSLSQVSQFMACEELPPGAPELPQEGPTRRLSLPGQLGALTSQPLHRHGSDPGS

[14] = Antitumor activity against mouse Ptch+/- p53-/- medulloblastoma cells implanted in athymic nude mouse assessed as tumor growth inhibition at 25 mg/kg, ip bid for 13 days relative to control; format: functional; conditions: Medulloblastoma cell, 312 h, read-out: TGI
Summary of the method: (§3)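 Primary Ptch+/-;p53-/- medulloblastoma passaged subcutaneously in athymic nude mice as 1 mm3 fragments in the right flank. Dosing began at 100–150 mm3: i.p. 25 or 50 mg/kg twice daily for 13 days. Calipers twice weekly, volume = L×W²/2, TGI from volume change against vehicle. Body weight tracked; tumor mean ± SEM, weight mean ± SD.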

[15] = system: Mus musculus; assay: Toxicity in athymic nude mouse implanted with mouse Ptch+/- p53-/- medulloblastoma cells assessed as body weight loss at 25 and 50 mg/kg, ip bid for 13 days; format: organism-based; conditions: in vivo, 312 h; summary of the method: as §3
[16] = AUC (0 to infinity) in Sprague-Dawley rat at 1 mg/kg, iv; format: ADME, organism-based; design: dose 1 mg/kg, time infinity, route intravenous; conditions: in vivo; summary of the method: as §1
[17] = Antitumor activity against mouse Ptch+/- p53-/- medulloblastoma cells implanted in athymic nude mouse assessed as tumor growth inhibition at 50 mg/kg, ip bid for 13 days relative to control; format: functional; conditions: Medulloblastoma cell, 312 h, read-out: TGI; summary of the method: as §3
[18] = biological target: Protein smoothened (Homo sapiens) (UniProt Q99835); assay: Displacement of BODIPY-cyclopamine from human Smo expressed in HEK293 cells at 0.1 uM measured after 10 hrs by DAPI staining based fluorescence microscopic assay; format: cell-based; summary of the method: as §2
[19] = AUClast in Sprague-Dawley rat at 3 mg/kg, po; format: ADME, organism-based; design: dose 3 mg/kg, time 0 - last, route oral; conditions: in vivo; summary of the method: as §1
[20] = AUClast in Sprague-Dawley rat at 1 mg/kg, iv; format: ADME, organism-based; design: dose 1 mg/kg, time 0 - last, route intravenous; conditions: in vivo; summary of the method: as §1
[21] = Tmax in Sprague-Dawley rat at 3 mg/kg, po; format: ADME, organism-based; conditions: in vivo; summary of the method: as §1
[22] = Induction of apoptosis in mouse medulloblastoma cells isolated from Ptch+/- p53-/- mouse assessed as late apoptotic cells at 10 uM measured after 24 hrs by Annexin V-FITC/propidium iodide staining based flow cytometry (reference value: 0.1%); format: functional, Medulloblastoma cell
[23] = Clearance in Sprague-Dawley rat at 1 mg/kg, iv; format: ADME, organism-based; conditions: in vivo; summary of the method: as §1
[24] = Cytotoxicity against human KB cells; format: toxicity, cell-based
[25] = MRT (0 to infinity) in Sprague-Dawley rat at 1 mg/kg, iv; format: ADME, organism-based; conditions: in vivo; summary of the method: as §1
[26] = biological target: Protein smoothened (Homo sapiens) (UniProt Q99835); assay: Antagonist activity at wild-type Smo (unknown origin) expressed in mouse Shh Light2 cells assessed as suppression of Gli-mRNA expression measured after 36 hrs by dual luciferase reporter gene assay; format: cell-based; conditions: in the assay text read “Gli-luciferase activity” for “Gli-mRNA expression”
Summary of the method: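 Light II cells transfected with wild-type Smo plasmid to drive Gli-luciferase, exposed to compound for 36 h, then harvested for dual luciferase reporter assay. Mean ± SD.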

[27] = Volume of distribution at steady state in Sprague-Dawley rat at 1 mg/kg, iv; format: ADME, organism-based; conditions: in vivo, read-out: Vdss; summary of the method: as §1
[28] = AUC (0 to infinity) in Sprague-Dawley rat at 3 mg/kg, po; format: ADME, organism-based; design: dose 3 mg/kg, route oral, time infinity; conditions: in vivo; summary of the method: as §1
[29] = biological target: Protein smoothened (Mus musculus, UniProt P56726); assay: Inhibition of Smo-mediated Hh signalling pathway in mouse Shh Light2 cells by Gli-luciferase reporter gene assay; format: cell-based
Protein smoothened, sequence (P56726 whole entry): as the sequence (P56726 whole entry) above
Summary of the method: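 Light II cells (NIH-3T3 stably carrying a Gli-responsive firefly luciferase reporter plus a Renilla luciferase vector), seeded in 96-well plates and treated. Firefly/Renilla activity in the lysates read by dual luciferase assay on a luminometer. IC50 is the mean ± SD of three separate experiments.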

Compound: Cc1ccc2c(n1)[C@H]([C@@H](C)C(=O)Nc1ccc(Cl)c(-c3nc4ccccc4n3C)c1)CC[C@H]2C
- MRT inf [1]: 1.53 h
- Activity [2]: Dose-dependent effect
- Cmax [3]: 799 ng/mL
- inhibition [4]: Active
- half-life [5]: 5.95 h
- Activity [6]: 21.7%
- inhibition [7]: Active
- inhibition [8]: Active
- half-life [9]: 1.4 h
- bioavailability [10]: 27.4%
- inhibition [11]: Active
- Ratio IC50 [12]: 4 to 5
- IC50 [13]: > 15 µM
- inhibition in vivo at 25 mg/kg [14]: 81.7%
- Activity [15]: Non-Toxic
- AUC(0-inf) [16]: 1840 ng·h/mL
- inhibition in vivo at 50 mg/kg [17]: 91.5%
- inhibition [18]: Active
- AUC(0-t) [19]: 1460 ng·h/mL
- AUC(0-t) [20]: 1780 ng·h/mL
- Tmax [21]: 0.25 h
- Activity [22]: 4.6%
- clearance [23]: 9.31 mL/min/kg
- IC50 [24]: > 20 µM
- MRT inf [25]: 3.97 h
- inhibition [26]: Dose-dependent effect
- Vd [27]: 2.23 L/kg
- AUC(0-inf) [28]: 1480 ng·h/mL
- IC50 [29]: 0.00953 µM
